Results from ChEMBL document CHEMBL4811251 (Eur J Med Chem, 2021).

Key:
[1] = tested on: MV4-11; test: Antiproliferative activity against human MV4-11 cells assessed as growth inhibition after 72 hrs by resazurin assay; assay type: functional
Method in brief: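 MV4-11 cells kept at 37 °C with 5% CO2 in ATCC-recommended medium plus 10% FBS. In-house resazurin viability assay after 72 h exposure. GI50 reported as mean ± standard deviation from at least two replicates.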

[2] = target: Glycogen synthase kinase-3 alpha (Homo sapiens) (UniProt P49840); test: Inhibition of GSK3alpha (unknown origin) assessed as residual activity at 1 uM relative to control
Chain of Glycogen synthase kinase-3 alpha (Homo sapiens) (P49840 2-483 limits assumed): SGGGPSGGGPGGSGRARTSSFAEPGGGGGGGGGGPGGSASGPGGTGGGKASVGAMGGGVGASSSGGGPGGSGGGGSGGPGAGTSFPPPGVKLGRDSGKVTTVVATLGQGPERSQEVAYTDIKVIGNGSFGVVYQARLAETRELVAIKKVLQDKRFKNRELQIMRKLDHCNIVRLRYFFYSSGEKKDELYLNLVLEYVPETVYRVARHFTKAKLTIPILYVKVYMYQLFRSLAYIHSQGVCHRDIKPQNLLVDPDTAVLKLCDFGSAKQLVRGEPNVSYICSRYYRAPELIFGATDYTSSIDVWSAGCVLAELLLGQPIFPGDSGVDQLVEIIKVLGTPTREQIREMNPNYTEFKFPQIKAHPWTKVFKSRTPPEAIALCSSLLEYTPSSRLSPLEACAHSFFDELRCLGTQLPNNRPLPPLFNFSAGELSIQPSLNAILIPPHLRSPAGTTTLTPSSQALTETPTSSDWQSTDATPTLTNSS

[3] = target: Glycogen synthase kinase-3 beta (Homo sapiens) (UniProt P49841); test: Inhibition of GSK3beta (unknown origin) assessed as residual activity at 1 uM relative to control
Chain of Glycogen synthase kinase-3 beta (Homo sapiens) (P49841 whole entry, looked up): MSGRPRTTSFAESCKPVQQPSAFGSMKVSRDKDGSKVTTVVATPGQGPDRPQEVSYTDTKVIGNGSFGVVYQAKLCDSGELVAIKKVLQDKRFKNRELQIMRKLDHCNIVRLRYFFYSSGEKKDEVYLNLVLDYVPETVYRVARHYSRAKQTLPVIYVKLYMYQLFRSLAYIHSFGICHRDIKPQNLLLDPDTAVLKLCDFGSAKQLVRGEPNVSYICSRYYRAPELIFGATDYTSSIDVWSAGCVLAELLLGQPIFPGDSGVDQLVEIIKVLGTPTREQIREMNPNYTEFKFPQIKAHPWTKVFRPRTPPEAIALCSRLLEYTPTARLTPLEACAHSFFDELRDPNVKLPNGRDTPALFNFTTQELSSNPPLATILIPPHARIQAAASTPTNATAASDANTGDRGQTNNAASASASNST

[4] = target: CDK9/cyclin T1 (Homo sapiens) (UniProt O60563+P50750); test: Inhibition of CDK9/Cyclin T1 (unknown origin) assessed as residual activity at 1 uM relative to control; assay type: protein-complex assay
[5] = Volume of distribution at steady state in Sprague-Dawley rat at 5 mg/kg, iv measured upto 24 hrs by LC/MS/MS analysis; assay type: ADME, organism-based; settings: in vivo, read-out: Vdss
[6] = Volume of distribution at steady state in BALB/c mouse at 2 mg/kg, iv measured upto 24 hrs by LC/MS/MS analysis; assay type: ADME, organism-based; settings: in vivo, read-out: Vdss
[7] = Clearance in BALB/c mouse at 2 mg/kg, iv measured upto 24 hrs by LC/MS/MS analysis; assay type: ADME, organism-based; settings: in vivo
[8] = Cmax in Sprague-Dawley rat at 5 mg/kg, iv measured upto 24 hrs by LC/MS/MS analysis; assay type: ADME, organism-based; design: route intravenous, dose 5 mg/kg, time <=24; settings: in vivo
[9] = Cmax in BALB/c mouse at 2 mg/kg, iv measured upto 24 hrs by LC/MS/MS analysis; assay type: ADME, organism-based; design: route intravenous, dose 2 mg/kg, time <=24; settings: in vivo
[10] = Cmax in BALB/c mouse at 10 mg/kg, po measured upto 24 hrs by LC/MS/MS analysis; assay type: ADME, organism-based; design: route oral, dose 10 mg/kg, time <=24; settings: in vivo
[11] = Tmax in Sprague-Dawley rat at 20 mg/kg, po measured upto 24 hrs by LC/MS/MS analysis; assay type: ADME, organism-based; settings: in vivo
[12] = AUC in Sprague-Dawley rat at 20 mg/kg, po measured upto 24 hrs by LC/MS/MS analysis; assay type: ADME, organism-based; design: route oral, dose 20 mg/kg, time <=24; settings: in vivo
[13] = AUC in BALB/c mouse at 10 mg/kg, po measured upto 24 hrs by LC/MS/MS analysis; assay type: ADME, organism-based; design: route oral, dose 10 mg/kg, time <=24; settings: in vivo
[14] = target: Leucine-rich repeat serine/threonine-protein kinase 2 (Homo sapiens, UniProt Q5S007); test: Inhibition of human LRRK2 using RLGRDKYKTLRQIRQ as substrate after 40 mins in presence of [gamma-33ATP] by scintillation counting based radiometry assay
Chain of Leucine-rich repeat serine/threonine-protein kinase 2 (Q5S007 whole entry): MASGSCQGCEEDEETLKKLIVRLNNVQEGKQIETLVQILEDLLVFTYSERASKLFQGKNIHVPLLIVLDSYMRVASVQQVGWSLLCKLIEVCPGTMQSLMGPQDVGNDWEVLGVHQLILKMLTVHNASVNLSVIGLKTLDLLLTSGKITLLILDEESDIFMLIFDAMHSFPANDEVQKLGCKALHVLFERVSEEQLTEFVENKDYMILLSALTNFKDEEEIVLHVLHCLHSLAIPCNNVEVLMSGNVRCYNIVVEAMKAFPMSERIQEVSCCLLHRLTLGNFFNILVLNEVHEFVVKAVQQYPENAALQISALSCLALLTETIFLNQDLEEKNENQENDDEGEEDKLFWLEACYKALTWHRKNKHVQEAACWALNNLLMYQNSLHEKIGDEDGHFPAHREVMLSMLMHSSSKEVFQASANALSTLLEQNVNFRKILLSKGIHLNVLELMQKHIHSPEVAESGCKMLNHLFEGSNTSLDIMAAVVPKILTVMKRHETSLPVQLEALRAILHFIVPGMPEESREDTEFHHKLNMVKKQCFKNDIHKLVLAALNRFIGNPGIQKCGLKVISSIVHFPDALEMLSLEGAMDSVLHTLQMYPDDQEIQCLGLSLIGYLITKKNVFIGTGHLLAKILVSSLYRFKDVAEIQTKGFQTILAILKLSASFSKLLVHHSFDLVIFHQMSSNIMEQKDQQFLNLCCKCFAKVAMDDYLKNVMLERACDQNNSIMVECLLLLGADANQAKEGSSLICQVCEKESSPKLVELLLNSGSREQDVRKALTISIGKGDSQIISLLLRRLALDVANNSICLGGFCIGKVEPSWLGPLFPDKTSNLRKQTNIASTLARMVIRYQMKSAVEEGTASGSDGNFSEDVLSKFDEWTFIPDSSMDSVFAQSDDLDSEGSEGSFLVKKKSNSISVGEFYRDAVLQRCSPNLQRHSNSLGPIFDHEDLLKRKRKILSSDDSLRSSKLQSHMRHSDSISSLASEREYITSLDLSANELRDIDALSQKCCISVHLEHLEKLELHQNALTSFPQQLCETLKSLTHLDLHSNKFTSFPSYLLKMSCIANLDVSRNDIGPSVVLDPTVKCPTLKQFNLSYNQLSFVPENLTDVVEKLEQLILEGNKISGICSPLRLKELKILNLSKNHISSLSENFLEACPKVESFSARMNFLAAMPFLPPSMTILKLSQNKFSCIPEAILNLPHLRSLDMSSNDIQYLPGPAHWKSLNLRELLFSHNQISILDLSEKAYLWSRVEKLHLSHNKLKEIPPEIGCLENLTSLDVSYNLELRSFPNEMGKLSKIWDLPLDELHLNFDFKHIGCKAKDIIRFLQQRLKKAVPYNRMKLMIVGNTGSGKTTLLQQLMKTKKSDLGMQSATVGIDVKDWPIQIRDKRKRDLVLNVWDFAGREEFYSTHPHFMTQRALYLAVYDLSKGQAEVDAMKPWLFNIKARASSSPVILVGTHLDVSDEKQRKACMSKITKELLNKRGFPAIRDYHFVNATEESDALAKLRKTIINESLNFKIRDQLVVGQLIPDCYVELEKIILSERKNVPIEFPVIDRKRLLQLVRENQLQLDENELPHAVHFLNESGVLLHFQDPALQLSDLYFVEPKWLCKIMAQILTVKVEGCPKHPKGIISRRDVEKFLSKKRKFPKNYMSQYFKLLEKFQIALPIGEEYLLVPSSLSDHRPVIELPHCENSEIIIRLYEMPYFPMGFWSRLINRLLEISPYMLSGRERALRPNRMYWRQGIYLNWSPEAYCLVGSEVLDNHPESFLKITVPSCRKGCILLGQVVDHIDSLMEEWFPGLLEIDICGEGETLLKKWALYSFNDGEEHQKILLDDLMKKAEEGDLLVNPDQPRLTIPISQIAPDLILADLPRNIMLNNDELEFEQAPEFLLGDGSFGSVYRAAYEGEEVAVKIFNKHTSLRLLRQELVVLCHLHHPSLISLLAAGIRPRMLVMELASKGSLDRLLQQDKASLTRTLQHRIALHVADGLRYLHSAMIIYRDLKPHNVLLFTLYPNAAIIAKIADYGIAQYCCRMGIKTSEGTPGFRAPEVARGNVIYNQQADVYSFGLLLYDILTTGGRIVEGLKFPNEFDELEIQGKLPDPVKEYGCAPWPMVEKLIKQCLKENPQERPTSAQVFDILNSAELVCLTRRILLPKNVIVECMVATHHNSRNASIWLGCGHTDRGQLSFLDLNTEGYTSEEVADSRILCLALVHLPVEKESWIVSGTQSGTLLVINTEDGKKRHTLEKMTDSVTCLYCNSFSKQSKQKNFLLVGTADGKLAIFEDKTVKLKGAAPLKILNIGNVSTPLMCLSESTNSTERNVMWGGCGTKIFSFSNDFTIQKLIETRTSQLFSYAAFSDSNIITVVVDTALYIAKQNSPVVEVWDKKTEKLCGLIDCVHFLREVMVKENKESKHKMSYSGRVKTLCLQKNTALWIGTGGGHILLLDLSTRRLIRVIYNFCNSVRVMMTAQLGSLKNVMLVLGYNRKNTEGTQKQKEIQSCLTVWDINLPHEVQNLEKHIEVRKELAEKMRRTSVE

[15] = target: Macrophage colony-stimulating factor 1 receptor (Homo sapiens, UniProt P07333); test: Inhibition of human FMS using KKKSPGEYVNIEFG as substrate incubated for 40 mins in presence of [gamma-33ATP] by scintillation counting based radiometry assay
[16] = target: T1, Receptor-type tyrosine-protein kinase FLT3 (Homo sapiens, UniProt P36888); test: Inhibition of human FLT3 using EAIYAAPFAKKK as substrate incubated for 40 mins in presence of [gamma-33ATP] by scintillation counting based radiometry assay
T1 sequence (P36888 whole entry): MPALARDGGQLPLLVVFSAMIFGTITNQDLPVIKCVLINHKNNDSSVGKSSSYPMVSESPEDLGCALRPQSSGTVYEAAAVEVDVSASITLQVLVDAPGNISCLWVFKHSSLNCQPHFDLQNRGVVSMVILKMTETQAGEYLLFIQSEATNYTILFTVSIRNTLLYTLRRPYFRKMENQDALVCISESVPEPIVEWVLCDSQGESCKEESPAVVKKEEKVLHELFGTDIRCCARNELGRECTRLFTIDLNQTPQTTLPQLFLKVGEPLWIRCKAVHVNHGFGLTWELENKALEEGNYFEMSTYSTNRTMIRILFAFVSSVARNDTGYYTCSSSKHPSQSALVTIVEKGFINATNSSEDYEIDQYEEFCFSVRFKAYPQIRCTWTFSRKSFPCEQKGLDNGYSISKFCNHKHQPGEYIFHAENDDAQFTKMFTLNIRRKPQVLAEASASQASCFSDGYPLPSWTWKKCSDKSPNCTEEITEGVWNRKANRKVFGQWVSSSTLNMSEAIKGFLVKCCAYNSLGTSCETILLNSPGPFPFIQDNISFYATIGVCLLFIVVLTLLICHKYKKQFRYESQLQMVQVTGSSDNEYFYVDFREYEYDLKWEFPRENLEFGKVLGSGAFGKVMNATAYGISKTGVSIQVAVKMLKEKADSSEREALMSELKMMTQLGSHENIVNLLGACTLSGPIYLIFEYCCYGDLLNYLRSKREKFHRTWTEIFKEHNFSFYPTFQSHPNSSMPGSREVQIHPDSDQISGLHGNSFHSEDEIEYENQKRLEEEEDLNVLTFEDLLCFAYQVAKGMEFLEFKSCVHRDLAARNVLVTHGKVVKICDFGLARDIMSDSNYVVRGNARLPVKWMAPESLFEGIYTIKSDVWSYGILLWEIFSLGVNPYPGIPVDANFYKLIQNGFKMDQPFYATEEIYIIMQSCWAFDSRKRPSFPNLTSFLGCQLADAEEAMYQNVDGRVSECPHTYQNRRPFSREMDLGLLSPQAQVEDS

[17] = tested on: A2780; test: Antiproliferative activity against human A2780 cells assessed as growth inhibition incubated for 72 hrs by MTT assay; assay type: functional
[18] = tested on: MV4-11; test: Induction of apoptosis in human MV4-11 cells assessed as late apoptotic cells at 10 uM after 72 hrs by Annexin V FITC/PI staining based flow cytometry analysis (reference value: 3.41%); assay type: functional
[19] = tested on: MV4-11; test: Induction of cell cylce arrest in human MV4-11 cells assessed as accumulation of cells at sub G1 phase at 3 uM after 72 hrs by RNase A/propidium iodide staining based flow cytometry (reference value: 1.58%); assay type: functional
Method in brief: (§1)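 MV4-11 cells were seeded at 8 × 10⁴, held overnight at 37 °C with 5% CO2, then treated 72 h at 3 or 10 µM against a DMSO diluent control. Pellets were fixed in 70% ethanol on ice for 15 min, then stained 1 h at room temperature with PI, 0.1 mg/mL RNase A and 0.05% Triton X-100. Sub-G1, G1, S and G2/M fractions were read by flow cytometry.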

[20] = tested on: MV4-11; test: Induction of cell cylce arrest in human MV4-11 cells assessed as accumulation of cells at S phase at 3 uM after 72 hrs by RNase A/propidium iodide staining based flow cytometry (reference value: 18.81%); assay type: functional; method in brief: as §1
[21] = tested on: MV4-11; test: Induction of cell cylce arrest in human MV4-11 cells assessed as accumulation of cells at sub G1 phase at 10 uM after 72 hrs by RNase A/propidium iodide staining based flow cytometry (reference value: 1.58%); assay type: functional; method in brief: as §1
[22] = target: CDK8/Cyclin C (Homo sapiens, UniProt P49336); test: Inhibition of CDK8/Cyclin C (unknown origin) using RBER-CHKtide as substrate in presence of [33P]gammaATP incubated for 60 mins by microplate scintillation counter analysis
Chain of CDK8/Cyclin C (P49336 whole entry): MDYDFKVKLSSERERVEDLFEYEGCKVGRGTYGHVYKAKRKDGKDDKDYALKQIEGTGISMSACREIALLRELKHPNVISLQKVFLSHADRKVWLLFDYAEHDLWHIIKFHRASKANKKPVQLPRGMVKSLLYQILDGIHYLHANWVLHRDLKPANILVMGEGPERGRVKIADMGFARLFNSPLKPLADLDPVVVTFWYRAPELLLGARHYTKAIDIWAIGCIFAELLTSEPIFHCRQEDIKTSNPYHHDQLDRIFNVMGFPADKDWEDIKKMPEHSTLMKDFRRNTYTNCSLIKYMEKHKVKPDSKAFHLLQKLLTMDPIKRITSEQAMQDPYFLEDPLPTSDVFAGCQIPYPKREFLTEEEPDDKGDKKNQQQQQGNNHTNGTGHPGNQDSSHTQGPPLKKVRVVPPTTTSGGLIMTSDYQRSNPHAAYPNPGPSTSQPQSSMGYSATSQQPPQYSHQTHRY
Chain of CDK8/Cyclin C (P24863 whole entry, further chain): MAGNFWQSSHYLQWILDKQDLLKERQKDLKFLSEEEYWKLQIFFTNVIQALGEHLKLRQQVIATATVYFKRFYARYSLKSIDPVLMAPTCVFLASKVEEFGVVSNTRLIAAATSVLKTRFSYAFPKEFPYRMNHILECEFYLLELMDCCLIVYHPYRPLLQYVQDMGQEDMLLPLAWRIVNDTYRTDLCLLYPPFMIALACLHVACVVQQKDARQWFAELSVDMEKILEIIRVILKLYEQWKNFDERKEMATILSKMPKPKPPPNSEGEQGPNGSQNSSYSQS

Question: With Nc1ncc(-c2cc3ccccc3o2)c(N2CCC3(CCNC3=O)CC2)c1Cl as the compound, how does the GI50 [1] read?
Answer: The GI50 was 0.6 µM.

Question: And the Activity [2]?
Answer: Its Activity is 61%.

Question: What about the Activity [3] of the same compound?
Answer: The Activity was 61%.

Question: What about the Activity [4] of the same compound?
Answer: Its Activity is 61%.

Question: And the Vd [5]?
Answer: Its Vd is 1.57 L/kg.

Question: And the Vd [6]?
Answer: Its Vd is 1.24 L/kg.

Question: And the clearance [7]?
Answer: Its clearance is 54.2 mL/min/kg.

Question: What about the Cmax [8] of the same compound?
Answer: The Cmax was 9.36 µM.

Question: What about the Cmax [9] of the same compound?
Answer: Its Cmax is 4.16 µM.

Question: And the Cmax [10]?
Answer: Its Cmax is 2.23 µM.

Question: And the Tmax [11]?
Answer: The Tmax was 4 h.

Question: And the AUC at 24 h [12]?
Answer: The AUC at 24 h was 25.1 µM·h.

Question: What about the AUC at 24 h [13] of the same compound?
Answer: Its AUC at 24 h is 2.56 µM·h.

Question: What about the Ki [14] of the same compound?
Answer: The Ki was 0.051 µM.

Question: And the Ki [15]?
Answer: Its Ki is 0.166 µM.

Question: And the Ki [16]?
Answer: The Ki was 0.242 µM.

Question: What about the GI50 [17] of the same compound?
Answer: Its GI50 is 5.31 µM.

Question: And the Activity [18]?
Answer: Its Activity is 14.01%.

Question: And the Activity [19]?
Answer: Its Activity is 1.73%.

Question: What about the Activity [20] of the same compound?
Answer: The Activity was 10.03%.

Question: And the Activity [21]?
Answer: The Activity was 4.89%.

Question: And the Ki [22]?
Answer: Its Ki is 0.009 µM.
